Results on 9 molecules are retold here after ChEMBL document CHEMBL3608216, “Synthesis and evaluation of novel pleuromutilin derivatives with a substituted pyrimidine moiety” (2015).

What all share (format): functional
The test system of one assay is Bacillus subtilis. In words: Antibacterial activity against Bacillus subtilis […] after 24 to 48 hrs by agar dilution method. The method, boiled down: (§1)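 Agar dilution per NCCLS. Compounds were dissolved in 15%–30% DMSO in water, serially two-fold diluted in distilled water (11 dilutions) and incorporated into hot Mueller–Hinton agar at a tenfold further dilution. Inocula from blood slants were adjusted to about 10^5–10^6 CFU/mL in 0.90% saline and spotted onto the plates, then incubated at 36.5 °C for 24–48 h. MIC was the lowest concentration giving complete growth inhibition; run in triplicate.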
Background: In agar dilution the substance is mixed into plates at graded concentrations.

In another assay the test system is Escherichia coli. In words: Antibacterial activity against Escherichia coli ATCC 25922 after 24 to 48 hrs by agar dilution method. The method, boiled down:
as §1

Assay [1] concerns Staphylococcus aureus. The assay is described as follows: Antibacterial activity against […] Staphylococcus aureus ATCC 29213 after 24 to 48 hrs by agar dilution method. The method, boiled down: (§2)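 Agar dilution per NCCLS. Compounds at 1.28 mg/mL stock in 15%–30% DMSO/water, two-fold serial dilutions (11 total) in water, mixed 1:10 into hot Mueller-Hinton agar. Inocula from blood slants adjusted to about 10^5–10^6 CFU/mL in 0.90% saline, spotted onto plates, incubated 36.5 °C for 24–48 h. MIC is the lowest concentration giving complete growth inhibition. Run in triplicate.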

For assay [2], the system named is Staphylococcus epidermidis. The assay is described as follows: Antibacterial activity against […] Staphylococcus epidermidis ATCC 35984 after 24 to 48 hrs by agar dilution method. The conditions noted are these: RP62A. The essentials:
as §2

In assay [3] the test system is Staphylococcus aureus. The assay is described as follows: Antibacterial activity against […] Staphylococcus aureus in iv dosed neutropenic mouse systemic infection model assessed as increase in mouse survival measured on day 4. The essentials:
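Male and female mice made neutropenic with ip cyclophosphamide, 150 mg/kg for four days, then 100 mg/kg one day before inoculation. Infected ip with 0.5 mL MRSA at 10^9 CFU/mL, 10 per group. About 1 h later dosed iv at 2, 3, 4.46, 6.64 and 10 mg/kg in 0.5 mL soybean lecithin:sterile water (1:30). Endpoint was survival at day 4. ED50 calculated by Reed–Muench using the Hill equation.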

Molecules are shown by their SMILES. Converted amounts (≈) assume the structure as drawn.

Broadly, the MIC is the least concentration at which growth counts as inhibited. Low values mean greater potency, high ones weaker potency. `C=C[C@]1(C)C[C@@H](OC(=O)CSc2nc(O)cc(NC(C)=O)n2)[C@]2(C)[C@H](C)CC[C@]3(CCC(=O)[C@H]32)[C@@H](C)[C@@H]1O`: the results for the MIC against Bacillus subtilis and against Escherichia coli were 32 µg/mL (≈ 58.6 µM) and 8 µg/mL (≈ 14.7 µM), respectively.
On to `C=C[C@]1(C)C[C@@H](OC(=O)CSc2nc(O)cc(NC(=O)[C@H]3CCCCN3)n2)[C@]2(C)[C@H](C)CC[C@]3(CCC(=O)[C@H]32)[C@@H](C)[C@@H]1O`, for which the minimal inhibitory concentration (MIC) in the assay with Staphylococcus aureus [1] was found to be 8 µg/mL (≈ 13 µM); in assay [2] it was 2 µg/mL (≈ 3.25 µM); against Bacillus subtilis, 16 µg/mL (≈ 26 µM); in the assay with Escherichia coli, 32 µg/mL (≈ 52 µM).
The matching figures for `C=C[C@]1(C)C[C@@H](OC(=O)CSc2nc(O)cc(NC(=O)[C@@H](N)C(C)C)n2)[C@]2(C)[C@H](C)CC[C@]3(CCC(=O)[C@H]32)[C@@H](C)[C@@H]1O`: 2 µg/mL (≈ 3.32 µM), 0.5 µg/mL (≈ 0.829 µM), 16 µg/mL (≈ 26.5 µM) and 32 µg/mL (≈ 53.1 µM).
As usually defined, the ED50 is the dose that gives a 50% effect, or the effect in half of the subjects. Take `C=C[C@]1(C)C[C@@H](OC(=O)CSCCN(CC)CC)[C@]2(C)[C@H](C)CC[C@]3(CCC(=O)[C@H]32)[C@@H](C)[C@@H]1O.O=C(O)/C=C/C(=O)O` [TIAMULIN FUMARATE]: the MIC was 0.5 µg/mL against Staphylococcus aureus [1], 0.25 µg/mL in assay [2], 32 µg/mL against Bacillus subtilis and 8 µg/mL in the assay on Escherichia coli. The Activity entry with Staphylococcus aureus [3] was “Dose-dependent effect”. Further, the median effective dose (ED50) in the assay with Staphylococcus aureus [3] (96 h) came to 5.95 mg/kg.
Regarding `C=C[C@]1(C)C[C@@H](OC(=O)CSc2nc(N)cc(O)n2)[C@]2(C)[C@H](C)CC[C@]3(CCC(=O)[C@H]32)[C@@H](C)[C@@H]1O`, the minimum inhibitory concentration (MIC) in the assay with Staphylococcus aureus [1] was determined as 0.25 µg/mL (≈ 0.496 µM); in assay [2], 0.125 µg/mL (≈ 0.248 µM); against Bacillus subtilis, 32 µg/mL (≈ 63.5 µM); against Escherichia coli it was 16 µg/mL (≈ 31.8 µM).
Take `C=C[C@]1(C)C[C@@H](OC(=O)CSc2nc(O)cc(NC(=O)[C@H](N)C(C)C)n2)[C@]2(C)[C@H](C)CC[C@]3(CCC(=O)[C@H]32)[C@@H](C)[C@@H]1O`: the MIC worked out at 1 µg/mL (≈ 1.66 µM) against Staphylococcus aureus [1], 0.125 µg/mL (≈ 0.207 µM) in assay [2], 8 µg/mL (≈ 13.3 µM) against Bacillus subtilis and 64 µg/mL (≈ 106 µM) against Escherichia coli.
Consider `C=C[C@]1(C)C[C@@H](OC(=O)CSc2nc(N)cc(OC)n2)[C@]2(C)[C@H](C)CC[C@]3(CCC(=O)[C@H]32)[C@@H](C)[C@@H]1O`, for which the minimal inhibitory concentration (MIC) with Staphylococcus aureus [1] is 1 µg/mL (≈ 1.93 µM); in assay [2] it was 0.5 µg/mL (≈ 0.966 µM); with Bacillus subtilis, 16 µg/mL (≈ 30.9 µM); against Escherichia coli, 32 µg/mL (≈ 61.8 µM).
The matching figures for `C=C[C@]1(C)C[C@@H](OC(=O)CSc2nc(N)cc(=O)n2C)[C@]2(C)[C@H](C)CC[C@]3(CCC(=O)[C@H]32)[C@@H](C)[C@@H]1O`: 2 µg/mL (≈ 3.86 µM), 1 µg/mL (≈ 1.93 µM), 16 µg/mL (≈ 30.9 µM) and 32 µg/mL (≈ 61.8 µM).
The matching figures for `C=C[C@]1(C)C[C@@H](OC(=O)CSc2nc(O)cc(NC(=O)[C@@H]3CCCCN3)n2)[C@]2(C)[C@H](C)CC[C@]3(CCC(=O)[C@H]32)[C@@H](C)[C@@H]1O`: 4 µg/mL (≈ 6.51 µM), 1 µg/mL (≈ 1.63 µM), 16 µg/mL (≈ 26 µM) and 16 µg/mL (≈ 26 µM).
